ChEMBL document CHEMBL4007477, “Novel 2-phenyl-4,5,6,7-tetrahydro[b]benzothiophene analogues as selective COX-2 inhibitors: Design, synthesis, anti-inflammatory evaluation, and molecular docking studies” (Bioorg Med Chem Lett, 2017)

What was measured:
[1] = target: T1, COX1 (Prostaglandin G/H synthase 1) (Ovis aries, UniProt P05979); test: Inhibition of ovine COX1 at 60 uM using arachidonic acid as substrate preincubated for 5 mins followed by substrate addition measured after 2 mins by ADHP probe-based fluorescence assay relative to control; conditions: sheep, ovine COX1 enzyme
T1 sequence (P05979 whole entry): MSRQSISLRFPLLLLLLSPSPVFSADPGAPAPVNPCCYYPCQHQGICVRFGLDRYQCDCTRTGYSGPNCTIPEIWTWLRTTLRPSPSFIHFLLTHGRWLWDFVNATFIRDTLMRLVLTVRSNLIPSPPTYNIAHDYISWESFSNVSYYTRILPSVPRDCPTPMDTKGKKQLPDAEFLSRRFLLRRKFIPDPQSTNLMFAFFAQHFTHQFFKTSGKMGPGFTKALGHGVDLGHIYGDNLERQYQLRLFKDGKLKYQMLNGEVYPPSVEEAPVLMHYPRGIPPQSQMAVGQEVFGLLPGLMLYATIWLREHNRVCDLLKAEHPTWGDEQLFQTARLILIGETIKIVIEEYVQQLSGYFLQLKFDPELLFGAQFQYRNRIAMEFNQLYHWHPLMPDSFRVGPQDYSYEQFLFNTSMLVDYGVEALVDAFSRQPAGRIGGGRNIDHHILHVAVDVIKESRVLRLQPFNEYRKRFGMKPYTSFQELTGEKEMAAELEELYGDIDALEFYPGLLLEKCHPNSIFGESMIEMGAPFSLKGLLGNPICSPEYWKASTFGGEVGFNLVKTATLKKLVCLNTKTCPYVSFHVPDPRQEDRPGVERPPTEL

[2] = target: T2, Prostaglandin G/H synthase 2 (Homo sapiens) (UniProt P35354); conditions: at 60 µM
T2 sequence (whole entry): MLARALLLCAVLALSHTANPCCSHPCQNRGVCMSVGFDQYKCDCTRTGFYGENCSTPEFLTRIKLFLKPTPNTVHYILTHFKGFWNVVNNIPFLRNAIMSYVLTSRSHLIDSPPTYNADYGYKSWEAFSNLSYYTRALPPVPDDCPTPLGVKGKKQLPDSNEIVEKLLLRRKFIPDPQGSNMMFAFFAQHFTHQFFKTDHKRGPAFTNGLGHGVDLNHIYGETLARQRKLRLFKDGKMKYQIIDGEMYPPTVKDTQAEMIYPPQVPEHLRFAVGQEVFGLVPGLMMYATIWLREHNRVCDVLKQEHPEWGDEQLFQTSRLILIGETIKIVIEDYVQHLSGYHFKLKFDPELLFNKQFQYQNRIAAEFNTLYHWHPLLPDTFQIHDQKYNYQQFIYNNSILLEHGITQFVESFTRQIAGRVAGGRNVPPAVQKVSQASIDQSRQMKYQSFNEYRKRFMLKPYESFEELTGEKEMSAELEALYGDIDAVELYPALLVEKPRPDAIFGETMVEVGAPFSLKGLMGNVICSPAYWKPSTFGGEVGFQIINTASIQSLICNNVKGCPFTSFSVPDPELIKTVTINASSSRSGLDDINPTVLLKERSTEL

Rattus norvegicus [3] = test: Antiinflammatory activity in carrageenan-induced Wistar rat paw edema model assessed as rise in paw volume at 150 ug/kg administered 1 hr followed by carrageenan challenge measured at 360 mins by plethysmometer (reference value: 49.3%); assay type: functional
Rattus norvegicus [4] = test: Antiinflammatory activity in carrageenan-induced Wistar rat paw edema model assessed as rise in paw volume at 150 ug/kg administered 1 hr followed by carrageenan challenge measured at 60 mins by plethysmometer (reference value: 52.8%); assay type: functional
Rattus norvegicus [5] = test: Antiinflammatory activity in carrageenan-induced Wistar rat paw edema model assessed as rise in paw volume at 150 ug/kg administered 1 hr followed by carrageenan challenge measured at 180 mins by plethysmometer (reference value: 60.1%); assay type: functional
Rattus norvegicus [6] = test: Antiinflammatory activity in carrageenan-induced Wistar rat paw edema model assessed as rise in paw volume at 150 ug/kg administered 1 hr followed by carrageenan challenge measured at 30 mins by plethysmometer (reference value: 49.5%); assay type: functional
[7] = Selectivity index, ratio of IC50 for ovine COX1 to IC50 for human recombinant COX2
How it was run: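 Selectivity index computed as COX-1 IC₅₀ / COX-2 IC₅₀, using ovine COX-1 and human recombinant COX-2. Each IC₅₀ is a mean of two determinations.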

[8] = target: T3, Prostaglandin G/H synthase 2 (Homo sapiens, UniProt P35354); test: Inhibition of human recombinant COX2 using arachidonic acid as substrate preincubated for 5 mins followed by substrate addition measured after 2 mins by ADHP probe-based fluorescence assay
T3 sequence (P35354 whole entry): T2 sequence (whole entry)

[9] = target: T4, Prostaglandin G/H synthase 1 (Ovis aries, UniProt P05979); test: Inhibition of ovine COX1 using arachidonic acid as substrate preincubated for 5 mins followed by substrate addition measured after 2 mins by ADHP probe-based fluorescence assay
T4 sequence (P05979 whole entry): T1 sequence (P05979 whole entry)

[10] = Cytotoxicity against mouse RAW264.7 cells assessed as cell viability at 80 uM after 24 hrs by MTT assay relative to control; assay type: cell-based; conditions: read-out: Activity
How it was run: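 MTT viability in RAW 264.7 cells after 24 h exposure to 5, 10, 20, 40, 80 and 160 µM compound.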

SMILES | inhibition at 2 min, 60 µM [1] [%] | inhibition [2] [%] | IC50 [8] [µM] | IC50 [9] [µM] | Activity (Rattus norvegicus [3]) [%] | Activity (Rattus norvegicus [4]) [%] | Activity (Rattus norvegicus [5]) [%] | Activity (Rattus norvegicus [6]) [%] | Ratio IC50 [7] | viability at 24 h, 80 µM [10] [%]
N#Cc1ccc(OC(=O)c2c(-c3ccccc3)sc3c2CCCC3)cc1 | 76 | 83.7 |  |  | 28.5 | 22 | 21.4 | 13.6 |  | 
CC(=O)c1cccc(OC(=O)c2c(-c3ccccc3)sc3c2CCCC3)c1 | 73.5 | 93.5 | 0.31 | 29.6 | 30.3 | 30.8 | 30.5 | 28.9 | 92.7 | 64.5
CC(=O)Nc1ccc(OC(=O)c2c(-c3ccccc3)sc3c2CCCC3)cc1 | 36.8 | 75.7 | 1.4 | 68.8 | 37 | 30.2 | 27 | 10.6 | 48.8 | 41.3
Cc1ccc(-c2cc(C(F)(F)F)nn2-c2ccc(S(N)(=O)=O)cc2)cc1 [CELECOXIB] |  |  |  |  | 26.6 | 16.2 | 19.7 | 5.8 |  | 33.9
O=C(Oc1ccc(Cl)cc1)c1c(-c2ccccc2)sc2c1CCCC2 | 72.4 | 36.8 |  |  |  |  |  |  |  | 
COC(=O)Cc1ccc(OC(=O)c2c(-c3ccccc3)sc3c2CCCC3)cc1 | 7.81 | 15 |  |  |  |  |  |  |  | 
O=C(Oc1ccc([N+](=O)[O-])cc1)c1c(-c2ccccc2)sc2c1CCCC2 | 19.3 | 16.5 |  |  |  |  |  |  |  | 
NS(=O)(=O)c1ccc(OC(=O)c2c(-c3ccccc3)sc3c2CCCC3)cc1 | 69.3 | 89.4 | 0.67 | 37 | 31.3 | 21.6 | 21.1 | 21.4 | 54.7 | 83.7

More lines, main results first:

inhibition at 2 min, 60 µM [1] [%] | inhibition [2] [%] | IC50 [8] [µM] | IC50 [9] [µM] | SMILES | Activity (Rattus norvegicus [3]) [%] | Activity (Rattus norvegicus [4]) [%] | Activity (Rattus norvegicus [5]) [%] | Activity (Rattus norvegicus [6]) [%] | Ratio IC50 [7] | viability at 24 h, 80 µM [10] [%]
35.5 | 18.5 |  |  | O=C(Oc1ccc(Br)cc1)c1c(-c2ccccc2)sc2c1CCCC2 |  |  |  |  |  | 
1.43 | 38.3 |  |  | NC(=O)Cc1ccc(OC(=O)c2c(-c3ccccc3)sc3c2CCCC3)cc1 |  |  |  |  |  | 
68.9 | 56.5 |  |  | COC(=O)c1ccc(OC(=O)c2c(-c3ccccc3)sc3c2CCCC3)cc1 |  |  |  |  |  | 
10.3 | 8.04 |  |  | CC(=O)c1ccc(OC(=O)c2c(-c3ccccc3)sc3c2CCCC3)cc1 | 54.2 | 37.1 | 55.2 | 24.7 |  | 
8.1 | 3.1 |  |  | CC(C)(C)c1ccc(OC(=O)c2c(-c3ccccc3)sc3c2CCCC3)cc1 |  |  |  |  |  | 
10.7 | 41 |  |  | COc1ccc(OC(=O)c2c(-c3ccccc3)sc3c2CCCC3)cc1 |  |  |  |  |  | 
11.6 | 10.7 |  |  | O=Cc1ccc(OC(=O)c2c(-c3ccccc3)sc3c2CCCC3)cc1 |  |  |  |  |  | 
47.1 | 97.6 | 0.33 | 61.2 | O=C(Oc1ccccc1)c1c(-c2ccccc2)sc2c1CCCC2 | 37 | 30.2 | 27 | 10.6 | 184 | 50.8
64 | 47.2 |  |  | Cc1ccc(OC(=O)c2c(-c3ccccc3)sc3c2CCCC3)cc1 |  |  |  |  |  | 
88.3 | 32.3 |  |  | Nc1ccc(OC(=O)c2c(-c3ccccc3)sc3c2CCCC3)cc1 | 39.9 | 33.1 | 44.9 | 29 |  | 
